Reference: ChEMBL document CHEMBL1123956, “Nitrosoureido nucleosides as potential inhibitors of nucleotide biosynthesis” (J Med Chem, 1988)
Values joined by “and” are separate entries in the source; they are usually repeats but may differ in a detail not shown here. Equal values may be shown once.

How the values were obtained:
[1] = (§1) Half life was measured at pH 7; format: ADME
Method in brief: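 Stability in pH 7 buffer, followed by HPLC; reported as half-life. The method is taken from an earlier paper.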

[2] = system: HEp-2; test: Inhibition of colony formation of H.Ep-2 cells; format: functional, cell-based; details: Homo sapiens, read-out: I50
Method in brief: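 H.Ep.-2 cells exposed to drug over a 12-day period. Colony formation was scored against untreated controls, and I50 was taken as the concentration giving 50% inhibition.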

[3] = system: L1210; test: Inhibition of proliferation of L1210 cells; format: functional, cell-based; details: Mus musculus, read-out: I50
Method in brief: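 L1210 cells in suspension culture with drug for 48 h. I50 was the concentration giving 50% inhibition of proliferation relative to controls.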

[4] = system: Mus musculus; test: Percent increase in life span of p388 leukemia induced mice was determined at a dose of 100 mg/kg upon ip administration on days 1-5; format: functional; details: route intraperitoneal
Method in brief: (§2)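 Mice implanted with 10⁶ P388 leukemia cells were dosed intraperitoneally once daily on days 1-5 after implant. Activity is expressed as % increase in life span, and 30-day survivors were recorded.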

[5] = system: Mus musculus; test: Percent increase in life span of p388 leukemia induced mice was determined at a dose of 200 mg/kg upon ip administration on days 1-5; format: functional; details: route intraperitoneal; method in brief: as §2
[6] = system: L1210; test: Number of cells present measured with the Coulter counter; format: functional, Mus musculus
Method in brief: (§3)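 L1210 suspension cultures with agent for 30 min or 18 h, then a further 4 h with radiolabelled precursor. Cells were counted by Coulter counter and expressed as R, the count relative to the initial cell number (R = 1.0). R < 1.0 means a fall below the starting number; R > 1.0 means proliferation.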

[7] = system: L1210; test: Size distribution of cells (concuM); format: functional, Mus musculus
Method in brief: (§4)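 L1210 suspension cultures with agent for 30 min or 18 h, then a 4-h labelling period. Size distribution was measured on a Model ZH Coulter Counter. The value is the instrument setting at the peak of cell size; higher settings mean larger cells.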

[8] = system: L1210; test: Number of cells present measured with the Coulter counter(concuM); format: functional, Mus musculus; method in brief: as §3
[9] = system: L1210; test: percent synthesis of protein in L1210 cells when incubated with the compound for 18 hr using [3H]-L-Leu as radioligand; format: functional, Mus musculus
Method in brief: (§5)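 Protein synthesis in L1210 suspension cultures preincubated with agent for 30 min or 18 h. [4,5-3H]-L-leucine was then added, and incorporation into protein was sampled hourly over 4 h. Values are 4-h incorporation as % of untreated control.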

[10] = system: L1210; test: percent synthesis of protein in L1210 cells when incubated with the compound for 18 hr uusing [3H]-L-Leu as radioligand; format: functional, Mus musculus; method in brief: as §5
[11] = system: L1210; test: percent synthesis of DNA in L1210 cells when incubated with the compound for 30 min using […] as radioligand; format: functional, Mus musculus
Method in brief: (§6)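 DNA synthesis in L1210 suspension cultures preincubated with agent for 30 min or 18 h. [3H]dThd was then added to the medium, and incorporation into DNA was sampled at 1-h intervals over 4 h. Values are for the 4-h labelling period, as % of untreated control.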

[12] = system: Mus musculus; test: Percent increase in life span of p388 leukemia induced mice was determined at a dose of 25 mg/kg upon ip administration on days 1-5; format: functional; details: route intraperitoneal; method in brief: as §2
[13] = system: L1210; test: Size distribution of cells; format: functional, Mus musculus; method in brief: as §4
[14] = system: L1210; test: percent synthesis of RNA in L1210 cells when incubated with compound for 18 h using […] as radioligand; format: functional, Mus musculus
Method in brief: (§7)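 RNA synthesis in L1210 suspension cultures preincubated with agent for 30 min or 18 h. [5-3H]Urd was then added, and incorporation into RNA was sampled hourly over 4 h. Values are 4-h incorporation as % of untreated control.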

[15] = system: L1210; test: percent synthesis of RNA in L1210 cells when incubated with compound for 30 min using […] as radioligand; format: functional, Mus musculus; method in brief: as §7
[16] = system: L1210; test: percent synthesis of protein in L1210 cells when incubated with the compound for 30 min using [3H]L-Leu as radioligand; format: functional, Mus musculus; method in brief: as §5
[17] = system: L1210; test: percent synthesis of RNA in L1210 cells when incubated with compound for 18 h using […] as radioligand (conc umol); format: functional, Mus musculus; method in brief: as §7
[18] = system: L1210; test: percent synthesis of DNA in L1210 cells when incubated with the compound for 18 h using […] as radioligand; format: functional, Mus musculus; method in brief: as §6
[19] = as §1; format: ADME; remark: listed apart in the source
Method in brief: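 Stability in pH 7 buffer, with decomposition followed by HPLC and the half-life taken from it.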

[20] = system: L1210; test: Size distribution of cells at 25 uM conc.; format: functional, Mus musculus; method in brief: as §4
[21] = system: L1210; test: percent synthesis of protein in L1210 cells when incubated with the compound for 18 hr using [3H]-L-Leu as radioligand at 25 uM conc.; format: functional, Mus musculus; method in brief: as §5
[22] = system: L1210; test: percent synthesis of RNA in L1210 cells when incubated with compound for 18 hr using […] as radioligand at 50 uM conc.; format: functional, Mus musculus; method in brief: as §7
[23] = system: L1210; test: percent synthesis of DNA in L1210 cells when incubated with the compound for 30 min using […] as radioligand at 10 uM conc.; format: functional, Mus musculus; method in brief: as §6
[24] = system: L1210; test: percent synthesis of protein in L1210 cells when incubated with the compound for 30 min using [3H]L-Leu as radioligand at 25 uM conc.; format: functional, Mus musculus; method in brief: as §5
[25] = system: L1210; test: percent synthesis of RNA in L1210 cells when incubated with compound for 18 h using […] as radioligand at 10 uM conc.; format: functional, Mus musculus; method in brief: as §7
[26] = system: L1210; test: Size distribution of cells at 50 uM conc.; format: functional, Mus musculus; method in brief: as §4
[27] = system: L1210; test: percent synthesis of protein in L1210 cells when incubated with the compound for 30 min using [3H]L-Leu as radioligand at 10 uM conc.; format: functional, Mus musculus; method in brief: as §5
[28] = system: L1210; test: Size distribution of cells at 10 uM conc.; format: functional, Mus musculus; method in brief: as §4
[29] = system: L1210; test: Number of cells present measured with the Coulter counter at 10 uM conc.; format: functional, Mus musculus; method in brief: as §3
[30] = system: L1210; test: percent synthesis of RNA in L1210 cells when incubated with compound for 18 hr using […] as radioligand at 25 uM conc.; format: functional, Mus musculus; method in brief: as §7
[31] = system: L1210; test: percent synthesis of DNA in L1210 cells when incubated with the compound for 18 h using [3H]dUrd as radioligand at 10 uM conc.; format: functional, Mus musculus; details: in the assay text read “[3H]dThd” for “[3H]dUrd”; method in brief: as §6
[32] = system: L1210; test: percent synthesis of protein in L1210 cells when incubated with the compound for 18 hr using [3H]-L-Leu as radioligand at 10 uM conc.; format: functional, Mus musculus; method in brief: as §5
[33] = system: L1210; test: percent synthesis of RNA in L1210 cells when incubated with compound for 30 min using [3H]dThd as radioligand at 25 uM conc.; format: functional, Mus musculus; details: in the assay text read “[5-3H]Urd” for “[3H]dThd”; method in brief: as §7
[34] = system: L1210; test: Number of cells present measured with the Coulter counter at 25 uM conc.; format: functional, Mus musculus; method in brief: as §3
[35] = system: L1210; test: percent synthesis of DNA in L1210 cells when incubated with the compound for 30 min using […] as radioligand at 50 uM conc.; format: functional, Mus musculus; method in brief: as §6
[36] = system: L1210; test: Number of cells present measured with the Coulter counter at 50 uM conc.; format: functional, Mus musculus; method in brief: as §3
[37] = system: L1210; test: percent synthesis of RNA in L1210 cells when incubated with compound for 30 min using [3H]dThd as radioligand at 50 uM conc.; format: functional, Mus musculus; details: in the assay text read “[5-3H]Urd” for “[3H]dThd”; method in brief: as §7
[38] = system: L1210; test: percent synthesis of protein in L1210 cells when incubated with the compound for 30 min using [3H]L-Leu as radioligand at 50 uM conc.; format: functional, Mus musculus; method in brief: as §5
[39] = system: L1210; test: percent synthesis of DNA in L1210 cells when incubated with the compound for 18 h using […] as radioligand at 50 uM conc.; format: functional, Mus musculus; method in brief: as §6
[40] = system: L1210; test: percent synthesis of protein in L1210 cells when incubated with the compound for 18 hr using [3H]-L-Leu as radioligand at 50 uM conc.; format: functional, Mus musculus; method in brief: as §5
[41] = system: L1210; test: percent synthesis of DNA in L1210 cells when incubated with the compound for 30 min using […] as radioligand at 25 uM conc.; format: functional, Mus musculus; method in brief: as §6
[42] = system: L1210; test: percent synthesis of RNA in L1210 cells when incubated with compound for 30 min using […] as radioligand at 10 uM conc.; format: functional, Mus musculus; method in brief: as §7
[43] = system: L1210; test: percent synthesis of DNA in L1210 cells when incubated with the compound for 18 hr using […] as radioligand at 25 uM conc.; format: functional, Mus musculus; method in brief: as §6

Compound: CN(N=O)C(=O)Nc1ccc(NC(=O)C2OC(n3ccc(=O)[nH]c3=O)C(O)C2O)cc1 (stereo not drawn)
- half-life [1]: 2 h
- IC50 [2]: 33 µM
- IC50 [3]: > 90 µM
- ILS at 100 mg/kg [4]: 56%

Compound: Cc1cn(C2CC(O)C(C(=O)NCCN(N=O)C(=O)Nc3ccccc3)O2)c(=O)[nH]c1=O (stereo not drawn)
- half-life [1]: 0.7 h
- IC50 [2]: 90 µM
- IC50 [3]: > 90 µM
- ILS at 200 mg/kg [5]: 14%

Compound: O=NN(CCCl)C(=O)NCC1OC(n2ccc(=O)[nH]c2=O)CC1O (stereo not drawn)
- Cell no [6]: 1.06 and 1.08 and 1.09 and 0.77 and 0.99
- half-life [1]: 4 h
- Cell size [7]: 67.5 and 65 and 82.5
- Cell no [8]: 0.54
- IC50 [2]: 14 µM
- Control [9]: 474% and 254%
- Control [10]: 658%
- Control [11]: 98% and 103% and 100%
- ILS at 25 mg/kg [12]: 191%
- Cell size [13]: 60 and 82.5 and 75
- Control [14]: 554% and 276%
- Control [15]: 87% and 79% and 80%
- Control [16]: 96% and 92% and 95%
- IC50 [3]: 12 µM
- Control [17]: 455%
- Control [18]: 189% and 192% and 152%

Compound: O=NN(C(=O)NC1CCCCC1)C1CCCCC1
- T1/2 [19]: 0.875 h

Compound: Cc1cn(C2CC(O)C(CNC(=O)N(CCCl)N=O)O2)c(=O)[nH]c1=O (stereo not drawn)
- half-life [1]: 6 h
- Cell size [20]: 57.5 and 80
- Control [21]: 455%
- Control [22]: 539%
- IC50 [2]: 10 µM
- Control [23]: 108%
- Control [24]: 99%
- Control [25]: 217%
- Cell size [26]: 55 and 85
- Control [27]: 83%
- Cell size [28]: 60 and 80
- ILS at 25 mg/kg [12]: 135%
- Cell no [29]: 1.08 and 1.21
- Control [30]: 374%
- Control [31]: 145%
- Control [32]: 257%
- Control [33]: 88%
- Cell no [34]: 1.08 and 0.92
- Control [35]: 85%
- Cell no [36]: 1.06 and 0.64
- Control [37]: 87%
- IC50 [3]: 5 µM
- Control [38]: 111%
- Control [39]: 147%
- Control [40]: 597%
- Control [41]: 98%
- Control [42]: 85%
- Control [43]: 171%
